Measured values as given in ChEMBL document CHEMBL1155199, “Synthesis of 6-aminomethyl derivatives of benzopyran-4-one with dual biological properties: anti-inflammatory-analgesic and antimicrobial” (Eur J Med Chem, 2009).
Values after ≈ are worked out from the molar mass of the structure shown.

Legend:
[1] = tested on: Rattus norvegicus; test: Antiinflammatory activity in Wistar albino rat assessed as inhibition of carrageenan-induced paw edema at 20 mg/kg, po administered 30 mins before carrageenan challenge measured after 2 hrs relative to ibuprofen; type: functional
Summary of the method: (§1)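 Wistar albino rats (180–200 g), either sex, randomized into groups of six. Dosed 20 mg/kg p.o.; controls received 0.5% CMC. 30 min later, 0.1 mL 0.1% carrageenan in sterile 0.9% NaCl injected subplantar into the right hind paw. Paw volume read by plethysmometer at 2 and 3 h. Expressed as % inhibition, mean ± SEM, ANOVA with post hoc test.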

[2] = tested on: Penicillium citrinum; test: Antifungal activity against Penicillium citrinum NCIM 768; type: functional
Summary of the method: (§2)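 Antifungal screen against R. oryza NRRL-21498 and P. citrum NCIM-768 with fluconazole as reference. Compounds that inhibited growth of one or more organisms were taken forward to MIC determination, reported in µg/mL.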

[3] = tested on: Rhizopus arrhizus; test: Antifungal activity against Rhizopus oryzae NRRL 21498; type: functional; summary of the method: as §2
[4] = tested on: Staphylococcus aureus; test: Antibacterial activity against Staphylococcus aureus ATCC 29737 by turbidity method; type: functional
[5] = tested on: Rattus norvegicus; test: Gastrointestinal toxicity in Albino rat assessed as severity index at 60 mg/kg, po after 17 hrs relative to control; type: organism-based; design: dose 60 mg/kg, route oral; details: in vivo
Summary of the method: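 Rats fasted 24 h (water allowed), then dosed orally at 60 mg/kg as a suspension in 1% methyl cellulose; controls received vehicle alone. Normal diet for 17 h after dosing. Stomach mucosa examined under a magnifying glass and scored: 0.5 redness, 1.0 spot ulcers, 1.5 haemorrhagic streaks, 2.0 ulcers >3 but <5, 3.0 ulcers >5. Severity index is the group mean score minus the control mean. Data are mean ± S.E.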

[6] = tested on: Rattus norvegicus; test: Effect on lipid peroxidation in Albino rat gastric mucosa assessed as malondialdehyde level per mg of protein at 60 mg/kg, po after 17 hrs relative to ibuprofen; type: ADME, organism-based; design: dose 60 mg/kg, route oral; details: in vivo
Summary of the method: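 Lipid peroxidation measured by the Ohkawa thiobarbituric acid–MDA colorimetric method. Tubes were heated 30 min at 80 °C in a shaking water bath, chilled 10 min in ice water, and centrifuged at 3000 rpm for 15 min. Supernatant absorbance was read at 540 nm against a blank. Results are nmol MDA/mg protein, mean ± S.E.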

[7] = tested on: Mus musculus; test: Analgesic activity in Swiss albino mouse assessed as protection against acetic acid-induced writhing at 20 mg/kg, po administered 1 hr before acetic acid challenge measured for 5 to 15 mins; type: functional
Summary of the method: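 Swiss albino mice (25–30 g), either sex, groups of six, habituated individually 30 min in test cage. Test agents 20 mg/kg suspended in 1.0% CMC given orally; controls received CMC only. 1 h later, 0.10 mL 1% aqueous acetic acid injected i.p. to induce writhing. Data are mean ± S.E., one-way ANOVA with post hoc test.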

[8] = tested on: Rattus norvegicus; test: Antiinflammatory activity in Wistar albino rat assessed as inhibition of carrageenan-induced paw edema at 20 mg/kg, po administered 30 mins before carrageenan challenge measured after 3 hrs relative to ibuprofen; type: functional; summary of the method: as §1
[9] = tested on: Escherichia coli; test: Antibacterial activity against Escherichia coli ATCC 8739 by turbidity method; type: functional

SMILES | inhibition in vivo at 20 mg/kg [1] | MIC [2] | MIC [3] | MIC [4] | Activity [5] | Activity [6] | Activity [7] | inhibition in vivo at 20 mg/kg [8] | MIC [9]
COc1ccc(-c2cc(=O)c3cc(CN4CCNCC4)ccc3o2)cc1 | 39.5% | > 100 µg/mL | 50 µg/mL (≈ 143 µM) | 50 µg/mL (≈ 143 µM) | 0.4 | 0.599 nmol | 40.36% | 68.9% | 50 µg/mL (≈ 143 µM)
COc1ccc(-c2cc(=O)c3cc(CNc4ccc(S(N)(=O)=O)cc4)ccc3o2)cc1 | 25.3% | 25 µg/mL (≈ 57.3 µM) | 10 µg/mL (≈ 22.9 µM) | 25 µg/mL (≈ 57.3 µM) | – | – | – | 60.5% | 50 µg/mL (≈ 115 µM)
COc1ccc(-c2cc(=O)c3cc(CNc4ccc(S(N)(=O)=O)cc4)ccc3o2)cc1OC | 27.1% | 10 µg/mL (≈ 21.4 µM) | 10 µg/mL (≈ 21.4 µM) | 25 µg/mL (≈ 53.6 µM) | – | – | – | 60.5% | 10 µg/mL (≈ 21.4 µM)
COc1ccc(-c2cc(=O)c3cc(CN4CCOCC4)ccc3o2)cc1 | 62.7% | 10 µg/mL (≈ 28.5 µM) | 10 µg/mL (≈ 28.5 µM) | 10 µg/mL (≈ 28.5 µM) | 0.2 | 0.526 nmol | 50.8% | 75.3% | 10 µg/mL (≈ 28.5 µM)
COc1ccc(-c2cc(=O)c3cc(CN(C)C)ccc3o2)cc1OC | 29.8% | 50 µg/mL (≈ 147 µM) | 10 µg/mL (≈ 29.5 µM) | 25 µg/mL (≈ 73.7 µM) | – | – | – | 51% | 25 µg/mL (≈ 73.7 µM)
NS(=O)(=O)c1ccc(NCc2ccc3oc(-c4ccccc4Cl)cc(=O)c3c2)cc1 | 32.2% | 25 µg/mL (≈ 56.7 µM) | > 100 µg/mL | 50 µg/mL (≈ 113 µM) | – | – | – | 58.2% | 50 µg/mL (≈ 113 µM)
COc1ccc(-c2cc(=O)c3cc(CNc4ccc(C)cc4)ccc3o2)cc1OC | 18.7% | 25 µg/mL (≈ 62.3 µM) | 25 µg/mL (≈ 62.3 µM) | 25 µg/mL (≈ 62.3 µM) | – | – | – | 50.8% | 50 µg/mL (≈ 125 µM)
O=c1cc(-c2ccccc2Cl)oc2ccc(CN3CCNCC3)cc12 | 56% | 50 µg/mL (≈ 141 µM) | 50 µg/mL (≈ 141 µM) | > 100 µg/mL | 0.3 | 0.403 nmol | 48.39% | 73.9% | > 100 µg/mL
COc1ccc(-c2cc(=O)c3cc(CN(C)C)ccc3o2)cc1 | 36% | 50 µg/mL (≈ 162 µM) | 10 µg/mL (≈ 32.3 µM) | 50 µg/mL (≈ 162 µM) | – | – | – | 53.1% | 50 µg/mL (≈ 162 µM)
COc1ccc(-c2cc(=O)c3cc(CCl)ccc3o2)cc1OC | 33.3% | > 100 µg/mL | 10 µg/mL (≈ 30.2 µM) | 10 µg/mL (≈ 30.2 µM) | – | – | – | 49.4% | 50 µg/mL (≈ 151 µM)
CN(C)Cc1ccc2oc(-c3ccccc3Cl)cc(=O)c2c1 | 36.2% | > 100 µg/mL | > 100 µg/mL | > 100 µg/mL | – | – | – | 54.3% | 50 µg/mL (≈ 159 µM)
O=c1cc(-c2ccccc2Cl)oc2ccc(CN3CCOCC3)cc12 | 64.4% | 25 µg/mL (≈ 70.3 µM) | 25 µg/mL (≈ 70.3 µM) | 50 µg/mL (≈ 141 µM) | 0.1 | 0.352 nmol | 54.81% | 82.5% | > 100 µg/mL
Cc1ccc(NCc2ccc3oc(-c4ccccc4Cl)cc(=O)c3c2)cc1 | 19.8% | > 100 µg/mL | 50 µg/mL (≈ 133 µM) | > 100 µg/mL | – | – | – | 52.7% | > 100 µg/mL
COc1ccc(-c2cc(=O)c3cc(CNc4ccc(C)cc4)ccc3o2)cc1 | 18.7% | > 100 µg/mL | 50 µg/mL (≈ 135 µM) | 50 µg/mL (≈ 135 µM) | – | – | – | 51% | 50 µg/mL (≈ 135 µM)
COc1ccc(-c2cc(=O)c3cc(CN4CCNCC4)ccc3o2)cc1OC | 54% | 50 µg/mL (≈ 131 µM) | 25 µg/mL (≈ 65.7 µM) | 25 µg/mL (≈ 65.7 µM) | 0.4 | 0.525 nmol | 45.38% | 72.2% | 10 µg/mL (≈ 26.3 µM)
COc1ccc(-c2cc(=O)c3cc(CN4CCOCC4)ccc3o2)cc1OC | 61.8% | 10 µg/mL (≈ 26.2 µM) | 10 µg/mL (≈ 26.2 µM) | 10 µg/mL (≈ 26.2 µM) | 0.1 | 0.331 nmol | 53.61% | 80.9% | 10 µg/mL (≈ 26.2 µM)
COc1ccc(-c2cc(=O)c3cc(CCl)ccc3o2)cc1 | 32.2% | > 100 µg/mL | 10 µg/mL (≈ 33.3 µM) | 10 µg/mL (≈ 33.3 µM) | – | – | – | 38.7% | 50 µg/mL (≈ 166 µM)
OC(Cn1cncn1)(Cn1cncn1)c1ccc(F)cc1F [FLUCONAZOLE] | – | 6.25 µg/mL (≈ 20.4 µM) | 6.25 µg/mL (≈ 20.4 µM) | – | – | – | – | – | –
CC(C)Cc1ccc(C(C)C(=O)O)cc1 (stereo unspecified) [IBUPROFEN] | – | – | – | – | 0.9 | – | 65.06% | – | –
CCn1cc(C(=O)O)c(=O)c2cc(F)c(N3CCNCC3)cc21 [NORFLOXACIN] | – | – | – | 6.25 µg/mL (≈ 19.6 µM) | – | – | – | – | 6.25 µg/mL (≈ 19.6 µM)
